Data reported in ChEMBL document CHEMBL1151423, “Pharmacokinetics-pharmacodynamics of gatifloxacin in a lethal murine Bacillus anthracis inhalation infection model” (Antimicrob Agents Chemother, 2007).
Values after ≈ are worked out from the molar mass of the structure shown.

Experiments:
[1] = Apparent total clearance in human; format: ADME, organism-based; settings: in vivo, read-out: CLt/F (converted)
[2] = Half life in human; format: ADME, organism-based; settings: in vivo
[3] = Half life in mouse at 10 to 100 mg/kg, ip; format: ADME, organism-based; design: dose 10-100 mg/kg, route intraperitoneal; settings: in vivo
In short: (§1)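 Mice, three groups, each received a single intraperitoneal gatifloxacin dose of 10, 50 or 100 mg/kg. Sera were taken by exsanguination under anaesthesia from three mice per group at 0.25–12 h post-dose and stored at −70°C. Levels were measured by bioassay (S. aureus ATCC 29213 indicator; standard curve in control mouse serum) in triplicate, detection range 0.12–64 μg/ml. Pooled data were fitted by maximum likelihood to a two-compartment model with first-order absorption and lag time.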

Mus musculus [4] = experiment: Apparent distribution clearance in mouse at 10 to 100 mg/kg, ip; format: ADME, organism-based; design: dose 10-100 mg/kg, route intraperitoneal; settings: in vivo; in short: as §1
Mus musculus [5] = experiment: Tlag in mouse at 10 to 100 mg/kg, ip; format: ADME, organism-based; design: dose 10-100 mg/kg, route intraperitoneal; settings: in vivo; in short: as §1
Mus musculus [6] = experiment: Apparent peripheral volume of distribution in mouse at 10 to 100 mg/kg, ip; format: ADME, organism-based; design: dose 10-100 mg/kg, route intraperitoneal; settings: in vivo; in short: as §1
Bacillus anthracis = experiment: Antimicrobial activity against Bacillus anthracis Ames after 18 hrs by microdilution method; format: functional
Mus musculus [7] = experiment: Apparent volume of distribution with respect to the bioavailability in mouse at 10 to 100 mg/kg, ip; format: ADME, organism-based; settings: in vivo; in short: as §1
[8] = Apparent total clearance in mouse at 10 to 100 mg/kg, ip; format: ADME, organism-based; design: dose 10-100 mg/kg, route intraperitoneal; settings: in vivo, read-out: CLt/F (converted); in short: as §1
[9] = Ratio of AUC (0 to 24 hrs) for Staphylococcus infected patient to MIC for Staphylococcus; format: functional
[10] = Ratio of AUC (0 to 24 hrs) for Enterococcus infected patient to MIC for Enterococcus; format: functional
[11] = Ratio of AUC (0 to 24 hrs) for Staphylococcus aureus infected ICR/Swiss mouse model to MIC for Staphylococcus aureus; format: functional

With `COc1c(N2CCNC(C)C2)c(F)cc2c(=O)c(C(=O)O)cn(C3CC3)c12` (configuration not stated) [GATIFLOXACIN] the CL/F [1] was 1.67 mL/min/kg, the half-life [2] was 9 h and the half-life [3] was 0.6 h. The CLd/F (Mus musculus [4]) was 128 mL/min/kg, the Tlag (Mus musculus [5]) was 0.23 h and the Vp/F (Mus musculus [6]) was 1.6 L/kg. For the same compound, the MIC (Bacillus anthracis) was 0.125 µg/mL (≈ 0.333 µM), the Vc/F (Mus musculus [7]) was 0.2 L/kg and the CL/F [8] was 45 mL/min/kg. For the same compound, the Ratio [9] was 85, the Ratio [10] was 85 and the Ratio [11] was 83.
